Data on 3 compounds can be found in ChEMBL document CHEMBL1130123, “Optimization of 3-(1H-indazol-3-ylmethyl)-1,5-benzodiazepines as potent, orally active CCK-A agonists” (J Med Chem, 1997).

Series [1] has as its system Mus musculus. Put plainly: (§1) Maximal response at 0.5 umol/kg intraperitoneal dose. It is filed as functional.
Series [2] deals with T1, Gastrin/cholecystokinin type B receptor (Homo sapiens, UniProt P32239).
T1 sequence (P32239 whole entry): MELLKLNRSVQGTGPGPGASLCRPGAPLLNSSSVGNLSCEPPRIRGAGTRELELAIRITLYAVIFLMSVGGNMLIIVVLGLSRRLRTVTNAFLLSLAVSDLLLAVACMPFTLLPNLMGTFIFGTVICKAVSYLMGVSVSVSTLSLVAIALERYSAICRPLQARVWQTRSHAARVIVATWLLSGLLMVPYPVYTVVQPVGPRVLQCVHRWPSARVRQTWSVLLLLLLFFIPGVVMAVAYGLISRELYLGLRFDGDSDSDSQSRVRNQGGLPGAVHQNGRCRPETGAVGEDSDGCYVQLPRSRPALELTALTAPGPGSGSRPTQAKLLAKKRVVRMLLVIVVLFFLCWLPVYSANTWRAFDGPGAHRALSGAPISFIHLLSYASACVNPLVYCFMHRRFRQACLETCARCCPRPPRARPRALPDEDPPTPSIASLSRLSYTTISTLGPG
Put plainly: In vitro for binding affinity against human cholecystokinin type B receptor.

A short description of series [3]: Oral bioavailability in Long-Evans rats at an peroral dose of 6.3 mg/kg. The following applies: rat, in vivo. The format is ADME, organism-based.
Series [4] is described as follows: Maximum concentration at an intravenous dose of 5.5 mg/kg in rat. It is filed as ADME, organism-based. Also noted: dose 5.5 mg/kg, route intravenous. Particulars: in vivo; call rule not given here.
Series [5] in a line: Half life period at an intravenous dose of 5.5 mg/kg in rat. It is filed as ADME, organism-based. On the set-up: dose 5.5 mg/kg, route intravenous. The following applies: in vivo.
The nature of series [6]: Total body clearance at an intravenous dose of 5.5 mg/kg in rat. It is filed as ADME, organism-based. On the set-up: dose 5.5 mg/kg, route intravenous. Particulars: in vivo.
For series [7], the species on record is Cavia porcellus. Nature of the series: In vitro functional agonist activity in the isolated guinea pig gall bladder, concentration at which 50% of the maximal contraction observed was reported. The following applies: read-out: ED50 (the source's name).
Series [8] deals with Mus musculus. Nature of the series: Maximal response at 1 nmol/kg peroral dose. It is filed as functional.
The species entered for series [9] is Cavia porcellus. Nature of the series: In vitro functional efficacy relative to CCK-8 in inducing contraction of the isolated guinea pig gallbladder (GPGB) at a 1 uM concentration. The gist of the method: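 Isolated guinea pig gallbladder, ligand 1 μM, 30 min at 37 °C; maximal contraction expressed relative to CCK-8 (1 μM) = 100%; values ± 5%.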
Series [10] deals with Mus musculus. Nature of the series: Intraperitoneal dose that produces a half maximal response in mouse gall bladder emptying assay (in vivo). The format is functional. Particulars: ip.
Series [11] has as its system Mus musculus. Put plainly: Maximal response at 1 nmol/kg intraperitoneal dose. The format is functional.
Series [12] deals with Mus musculus. Nature of the series: Peroral dose that produces a half maximal response in mouse gall bladder emptying assay (in vivo). The format is functional. Particulars: po.
A short description of series [13]: Volume of distribution at steady state at an intravenous dose of 5.5 mg/kg in rat. It is filed as ADME, organism-based. On the set-up: dose 5.5 mg/kg, route intravenous. Particulars: in vivo, read-out: Vss.
Series [14] in a line: Maximum concentration at an peroral dose of 6.3 mg/kg in rat. The format is ADME, organism-based. Also noted: dose 6.3 mg/kg, route oral. Particulars: in vivo, po.
Series [15] has as its target T2, Cholecystokinin receptor type A (Homo sapiens, UniProt P32238).
T2 sequence (P32238 whole entry): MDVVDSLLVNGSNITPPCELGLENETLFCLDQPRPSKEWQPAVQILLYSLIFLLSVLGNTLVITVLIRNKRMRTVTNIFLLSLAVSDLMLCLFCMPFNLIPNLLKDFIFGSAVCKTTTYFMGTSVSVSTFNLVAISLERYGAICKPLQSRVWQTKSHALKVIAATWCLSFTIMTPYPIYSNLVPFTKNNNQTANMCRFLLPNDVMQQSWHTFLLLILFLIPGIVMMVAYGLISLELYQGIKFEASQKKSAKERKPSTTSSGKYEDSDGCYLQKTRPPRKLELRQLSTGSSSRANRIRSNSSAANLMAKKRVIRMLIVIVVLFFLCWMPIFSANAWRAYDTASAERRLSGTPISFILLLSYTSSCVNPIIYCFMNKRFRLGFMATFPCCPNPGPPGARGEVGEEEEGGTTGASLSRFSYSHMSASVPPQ
Nature of the series: In vitro for binding affinity against human cholecystokinin type A receptor.

Series [16] is described as follows: Half life period at an intravenous dose of 5.2 mg/kg in rat. Particulars: in vivo. It is filed as ADME, organism-based. On the set-up: dose 5.2 mg/kg, route intravenous.
Series [17] is described as follows: Maximum concentration at an intraduodenal dose of 5.2 mg/kg in rat. The format is ADME, organism-based. On the set-up: dose 5.2 mg/kg, route intraduodenal. Particulars: in vivo.
Series [18] can be described thus: Total body clearance at an intravenous dose of 5.2 mg/kg in rat. The following applies: in vivo. It is filed as ADME, organism-based. Also noted: dose 5.2 mg/kg, route intravenous.
The nature of series [19]: Oral bioavailability in Long-Evans rats at an intraduodenal dose of 5.2 mg/kg. The following applies: rat, in vivo, other: intraduodenal. The format is ADME, organism-based.
Series [20] can be described thus: Maximum concentration at an intravenous dose of 5.2 mg/kg. The format is ADME, organism-based. Also noted: dose 5.2 mg/kg, route intravenous. Particulars: rat, in vivo.
Series [21] can be described thus: Oral bioavailability in Long-Evans rats at an intravenous dose of 5.2 mg/kg; Not active. It is filed as ADME, organism-based. Particulars: rat, in vivo.
A short description of series [22]: Volume of distribution at steady state at an intravenous dose of 5.2 mg/kg in rat. The format is ADME, organism-based. Also noted: dose 5.2 mg/kg, route intravenous. The following applies: in vivo, read-out: Vss.
Series [23] has as its system Rattus norvegicus. The series is described as §1. The format is functional.
Series [24] is described as follows: Maximum concentration at an intraduodenal dose of 6.6 mg/kg in rat. It is filed as ADME, organism-based. Also noted: dose 6.6 mg/kg, route intraduodenal. Particulars: in vivo.
Series [25] in a line: Half life period at an intravenous dose of 6.3 mg/kg in rat. It is filed as ADME, organism-based. On the set-up: dose 6.3 mg/kg, route intravenous. The following applies: in vivo.
For series [26], the system named is Mus musculus. Put plainly: maximal response at 1 nmol/kg peroral dose. The format is functional.
A short description of series [27]: Volume of distribution at steady state at an intravenous dose of 6.3 mg/kg in rat. It is filed as ADME, organism-based. Also noted: dose 6.3 mg/kg, route intravenous. The following applies: in vivo, read-out: Vss.
Series [28] in a line: Maximum concentration at an intravenous dose of 6.3 mg/kg. It is filed as ADME, organism-based. The following applies: rat, in vivo. On the set-up: dose 6.3 mg/kg, route intravenous.
A short description of series [29]: Maximum concentration at an peroral dose of 6.2 mg/kg in rat. It is filed as ADME, organism-based. Also noted: dose 6.2 mg/kg, route oral. The following applies: in vivo, po.
The nature of series [30]: Oral bioavailability in Long-Evans rats at an intravenous dose of 6.3 mg/kg; Not active. Particulars: rat, in vivo. The format is ADME, organism-based.
Series [31] in a line: Total body clearance at an intravenous dose of 6.3 mg/kg in rat. The format is ADME, organism-based. Also noted: dose 6.3 mg/kg, route intravenous. The following applies: in vivo.
A short description of series [32]: Oral bioavailability in Long-Evans rats at an intraduodenal dose of 6.6 mg/kg. It is filed as ADME, organism-based. The following applies: rat, in vivo, other: intraduodenal.
Series [33] in a line: Oral bioavailability in Long-Evans rats at an peroral dose of 6.2 mg/kg. It is filed as ADME, organism-based. The following applies: rat, in vivo.
Series [34] deals with Rattus norvegicus. Nature of the series: Anorectic potency in rat was tested and intraperitoneal dose that produces a half maximal response (in vivo). The format is functional. The following applies: ip.

What is called IC50 is the midpoint of a concentration-inhibition curve. Higher therefore signals a need for much substance. One may read the bioavailability as the share of a dose that reaches the circulation, judged against a reference dose that is usually intravenous. A low value points to little systemic uptake. What is called Cmax is the maximum level reached in the sampled fluid or tissue. As usually defined, the half-life is the time in which the quantity being followed falls by half. A low value points to rapid decline. A word on the clearance: it is a measure of how efficiently the substance is removed, as volume per time. In general, ED50 refers to the dose at which the effect has come halfway, by size or by number of responders. High values mean weaker potency, low ones greater potency.

As to `COc1ccc(N(C(=O)CN2C(=O)C(Cc3n[nH]c4ccccc34)(OC)C(=O)N(c3ccccc3)c3ccccc32)C(C)C)cc1` (stereo not drawn), the Max with Mus musculus [1] is listed as 52%; in the series with Mus musculus [8], 72%; in the series listed under Cavia porcellus [9] it was 70%; in the series with Mus musculus [11] it was 89%. In addition, the IC50 in series [2] is 3630 nM; in [15] it was 14.5 nM. In [3], this compound yielded a bioavailability of 5%. Besides, the Cmax came to 4900 ng/mL in [4] and 90 ng/mL in series [14]. In addition, the half-life in series [5] was 3.4 h. The compound also displayed a clearance in series [6] of 35 mL/min/kg. Also, the EC50 in the series filed under Cavia porcellus [7] was determined as 70 nM. For the same compound, the 50% effective dose (ED50) stood at 0.0003 µmol/kg in the series on Mus musculus [10] and 0.1 µmol/kg in the series with Mus musculus [12]. Also, in series [13], the Vd is 7.63 L/kg.
For the compound `COc1ccc(N(C(=O)CN2C(=O)C(C)(Cc3n[nH]c4ccccc34)C(=O)N(c3ccccc3)c3ccccc32)C(C)C)cc1` (stereo not drawn), the half-life in [16] is 3.9 h. Moreover, the Cmax in [17] was 30 ng/mL; in series [20], 3390 ng/mL. The compound also showed a clearance in series [18] of 30 mL/min/kg. The compound further returned a bioavailability in [19] of 15%. Further, the Max in the series with Mus musculus [8] was found to be 28%. Moreover, the F entry in [21] is recorded as “Not Active”. Further, in series [22], the Vd was 4.31 L/kg.
For the compound `COc1ccc(N(C(=O)CN2C(=O)C(Cc3n[nH]c4ccccc34)C(=O)N(c3ccccc3)c3ccccc32)C(C)C)cc1` (stereo not drawn), the results for the Max in the series with Rattus norvegicus [23], in the series on Mus musculus [26] and with Mus musculus [11] were 98%, 89% and 97%, respectively. Further, the peak concentration (Cmax) in series [24] amounted to 193 ng/mL; in [28], 2100 ng/mL; in series [29] it was 20 ng/mL. The half-life in series [25] was 2.1 h. The Vd in [27] was determined as 5.17 L/kg. Further, the ED50 in the series with Mus musculus [10] is 0.0002 µmol/kg; in the series with Mus musculus [12] it was 0.01 µmol/kg; in the series on Rattus norvegicus [34], 0.05 µmol/kg. The F entry in [30] is listed as “Not Active”. The compound also yielded a clearance in series [31] of 38 mL/min/kg. Also, the bioavailability in [32] was 16%; in [33] it was 8%.
